# Reference: ChEMBL document CHEMBL1151957, “Design and synthesis of novel C14-hydroxyl substituted triptolide derivatives as potential selective antitumor agents” (J Med Chem, 2009)
# Activity calls are given as the source filed them. The calls are words filed in the database; no cut-off is given here.
# Key:
# MDA-MB-468 [1] = assay: Cytotoxicity against human MDA-MB-468 cells by SRB assay; format: functional, cell-based
# Procedure, shortened: (§1)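 Cells grown in RPMI 1640 with 10% heat-inactivated FBS, 2 mmol/L glutamine, 10 mmol/L HEPES pH 7.4, 5% CO2, 37 °C; MCF-7/ADR also given 1 mmol/L pyruvate and 0.01 mg/mL insulin. Treated in triplicate with graded concentrations for 72 h at 37 °C, read by SRB. IC50 (50% growth inhibition vs control) by logit method; three independent experiments.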
# PC-3 [2] = assay: Cytotoxicity against human PC3 cells by SRB assay; format: functional, cell-based; procedure, shortened: as §1
# SK-OV-3 [3] = assay: Cytotoxicity against human SKOV3 cells by SRB assay; format: functional, cell-based; procedure, shortened: as §1
# [4] = Cytotoxicity against human SW1116 cells after 72 hrs by […]; format: functional, cell-based; conditions: SW 1116, 72 h
# Procedure, shortened: (§2)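 Cells grown at 37 °C in 5% CO2 in RPMI 1640 with 10% heat-inactivated FBS, glutamine, antibiotics and HEPES; MCF-7 medium also had sodium pyruvate and insulin. Cells in 96-well plates were treated in triplicate with graded concentrations for 72 h at 37 °C. Read-out was MTT for leukemia lines and SRB for solid-tumor lines. IC50 was set relative to control by the logit method, as mean ± SD of three independent experiments.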
# HCT-116 = assay: Cytotoxicity against human HCT116 cells after 72 hrs […]; format: functional, cell-based; conditions: HCT-116, 72 h; procedure, shortened: as §2
# SGC-7901 [5] = assay: Cytotoxicity against human SGC7901 cells after 72 hrs by SRB assay; conditions: SGC-7901, 72 h
# DU-145 = assay: Cytotoxicity against human DU145 cells after 72 hrs by […]; format: functional, cell-based; conditions: DU-145, 72 h; procedure, shortened: as §2
# Bel-7402 = assay: Cytotoxicity against human Bel7402 cells after 72 hrs by […]; format: functional, cell-based; conditions: Bel-7402, 72 h; procedure, shortened: as §2
# MDA-MB-468 [6] = assay: Antitumor activity against human MDA-MB-468 cells xenografted in BALB/cA nu/nu mouse assessed as tumor growth inhibition at 1 to 4 mg/kg, po; format: functional, organism-based
# Procedure, shortened: (§3)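 Nude BALB/cA nu/nu mice, 4-5 weeks old, received 1 mm³ tumor fragments implanted sc into the right flank by trocar. At 100-200 mm³ they were randomized, six per group, and dosed po daily in vehicle; controls got vehicle alone. Calipers twice weekly; V = length×width²/2; RTV = Vt/V0; T/C (%) = mean RTV treated / mean RTV control ×100. Student t test.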
# MDA-MB-231 = assay: Cytotoxicity against human MDA-MB-231 cells after 72 hrs […]; format: functional, cell-based; conditions: MDA-MB-231, 72 h; procedure, shortened: as §2
# Mus musculus [7] = assay: Toxicity in BALB/cA nu/nu mouse assessed as change in kidney gross anatomy at 1 to 4 mg/kg, po; format: organism-based; design: dose 1-4 mg/kg, route oral; conditions: in vivo
# Procedure, shortened: (§4)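 Female-unspecified BALB/cA nu/nu mice, 4-5 weeks old, carried sc 1 mm³ tumor fragments in the right flank. At 100-200 mm³, mice were randomized six per group and given compound po daily in vehicle, with vehicle-only controls, over about 21 days. Endpoints were deaths, systemic toxicity, body weight, and gross anatomy of liver and kidney.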
# KB [8] = assay: Resistant factor, ratio of IC50 for multidrug-resistant human KB/VCR cells to IC50 for human KB cells; format: functional
# Procedure, shortened: (§5)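 Resistance factor is the IC50 in the MDR line divided by the IC50 in its parental line. Both come from 72 h growth-inhibition assays: MTT for the leukemia pair, SRB for the solid-tumor pairs.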
# SMMC-7721 [9] = assay: Cytotoxicity against human SMMC7721 cells after 72 hrs […]; format: functional, cell-based; conditions: SMMC-7721, 72 h; procedure, shortened: as §2
# SK-OV-3 [10] = assay: Antitumor activity against human SKOV3 cells xenografted in BALB/cA nu/nu mouse assessed as tumor growth inhibition at 2 mg/kg, po measured on day 21 postinfection; format: functional; design: scale not given: the % may be the effect or the level left; procedure, shortened: as §3
# Mus musculus [11] = assay: Toxicity in BALB/cA nu/nu mouse assessed as change in body weight at 1 to 4 mg/kg, po; format: organism-based; design: dose 1-4 mg/kg, route oral; conditions: in vivo; procedure, shortened: as §4
# Mus musculus [12] = assay: Toxicity in BALB/cA nu/nu mouse assessed as mortality at 1 to 4 mg/kg, po; format: organism-based; design: dose 1-4 mg/kg, route oral; conditions: in vivo; procedure, shortened: as §4
# HCT-15 = assay: Cytotoxicity against human HCT15 cells after 72 hrs […]; format: functional, cell-based; conditions: HCT-15, 72 h; procedure, shortened: as §2
# MKN-28 = assay: Cytotoxicity against human MKN28 cells after 72 hrs […]; format: functional, cell-based; conditions: MKN-28, 72 h; procedure, shortened: as §2
# MOLT-4 = assay: Cytotoxicity against human MOLT4 cells after 72 hrs by MTT assay; format: functional, cell-based; conditions: MOLT-4, 72 h; procedure, shortened: as §2
# K562 [13] = assay: Cytotoxicity against human K562 cells after 72 hrs by MTT assay; format: functional, cell-based; conditions: K562, 72 h; procedure, shortened: as §2
# [14] = Cytotoxicity against human Rh30 cells after 72 hrs by […]; format: functional, cell-based; conditions: SJRH30, 72 h; procedure, shortened: as §2
# MCF7 [15] = assay: Cytotoxicity against human MCF7 cells after 72 hrs […]; format: functional, cell-based; conditions: MCF7, 72 h; procedure, shortened: as §2
# A549 = assay: Cytotoxicity against human A549 cells after 72 hrs by SRB assay; conditions: A549, 72 h
# SGC-7901 [16] = assay: Antitumor activity against human SGC7901 cells xenografted in BALB/cA nu/nu mouse assessed as tumor growth inhibition at 4 mg/kg, po; format: functional; design: scale not given: the % may be the effect or the level left; procedure, shortened: as §3
# KB [17] = assay: Cytotoxicity against human KB cells after 72 hrs […]; format: functional, cell-based; procedure, shortened: as §2
# U-251 = assay: Cytotoxicity against human U251 cells after 72 hrs […]; format: functional, cell-based; conditions: U-251, 72 h; procedure, shortened: as §2
# K562 [18] = assay: Resistant factor, ratio of IC50 for multidrug-resistant human K562/A02 cells to IC50 for human K562 cells; format: functional; procedure, shortened: as §5
# SK-OV-3 [19] = assay: Cytotoxicity against human SKOV3 cells after 72 hrs by […]; format: functional, cell-based; conditions: SK-OV-3, 72 h; procedure, shortened: as §2
# SK-OV-3 [20] = assay: Antitumor activity against human SKOV3 cells xenografted in BALB/cA nu/nu mouse assessed as tumor growth inhibition at 4 mg/kg, po measured on day 21 postinfection; format: functional; design: scale not given: the % may be the effect or the level left; procedure, shortened: as §3
# [21] = Cytotoxicity against multidrug-resistant human K562/A02 cells by MTT assay
# [22] = Cytotoxicity against human 786-O cells after 72 hrs […]; format: functional, cell-based; conditions: 786-0, 72 h; procedure, shortened: as §2
# PC-3 [23] = assay: Antitumor activity against human PC3 cells xenografted in BALB/cA nu/nu mouse assessed as tumor growth inhibition at 4 mg/kg, po measured on day 21 postinfection; format: functional, organism-based; design: dose 4 mg/kg; procedure, shortened: as §3
# SK-OV-3 [24] = assay: Antitumor activity against human SKOV3 cells xenografted in BALB/cA nu/nu mouse assessed as tumor growth inhibition at 1 mg/kg, po relative to control; format: functional; procedure, shortened: as §3
# MDR = assay: Cytotoxicity against multidrug-resistant human KB/VCR cells by SRB assay in presence of MDR reversing agent verapamil; format: functional, cell-based
# Procedure, shortened: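 KB/VCR cells exposed to test agents together with the MDR reversal agent verapamil. Growth inhibition was read by SRB assay after 72 h treatment; each point is the mean of three independent experiments.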
# Mus musculus [25] = assay: Toxicity in BALB/cA nu/nu mouse assessed as change in liver gross anatomy at 1 to 4 mg/kg, po; format: organism-based; design: dose 1-4 mg/kg, route oral; conditions: in vivo; procedure, shortened: as §4
# MCF7 [26] = assay: Resistant factor, ratio of IC50 for multidrug-resistant human MCF7/ADR cells to IC50 for human MCF7 cells; format: functional; procedure, shortened: as §5
# [27] = Cytotoxicity against multidrug-resistant human MCF7/ADR cells by SRB assay; format: functional, cell-based; conditions: NCI/ADR-RES; procedure, shortened: as §1
# SMMC-7721 [28] = assay: Antitumor activity against human SMMC7721 cells xenografted in BALB/cA nu/nu mouse assessed as tumor growth inhibition at 1 to 4 mg/kg, po; format: functional, organism-based; procedure, shortened: as §3
# HeLa = assay: Cytotoxicity against human HeLa cells after 72 hrs […]; format: functional, cell-based; procedure, shortened: as §2
# PC-3 [29] = assay: Antitumor activity against human PC3 cells xenografted in BALB/cA nu/nu mouse assessed as tumor growth inhibition at 2 mg/kg, po measured on day 21 postinfection; format: functional, organism-based; design: dose 2 mg/kg; procedure, shortened: as §3
# Mus musculus [30] = assay: Systemic toxicity in BALB/cA nu/nu mouse at 1 to 4 mg/kg, po; format: organism-based; design: dose 1-4 mg/kg, route oral; conditions: in vivo; procedure, shortened: as §4
# [31] = Cytotoxicity against human HO8910 cells after 72 hrs by […]; format: functional, cell-based; conditions: HO-8910, 72 h; procedure, shortened: as §2
# PC-3 [32] = assay: Cytotoxicity against human PC3 cells after 72 hrs by […]; format: functional, cell-based; conditions: PC-3, 72 h; procedure, shortened: as §2
compound,measurement,setting,value
CC(C)[C@]12O[C@H]1[C@@H]1O[C@]13[C@]1(O[C@H]1C[C@H]1C4=C(CC[C@@]13C)C(=O)OC4)[C@]2(O)CO,IC50,MDA-MB-468 [1],> 100000 nM
same,IC50,PC-3 [2],> 100000 nM
same,IC50,SK-OV-3 [3],> 100000 nM
CC(C)[C@]12O[C@H]1[C@@H]1O[C@]13[C@]1(O[C@H]1C[C@H]1C4=C(CC[C@@]13C)C(=O)OC4)[C@]21CO1,IC50,[4],907 nM
same,IC50,HCT-116,219 nM
same,IC50,SGC-7901 [5],175 nM
same,IC50,DU-145,256 nM
same,IC50,Bel-7402,332 nM
same,Activity,MDA-MB-468 [6],inactive
same,IC50,MDA-MB-231,280 nM
same,Activity,Mus musculus [7],Non-toxic
same,Ratio IC50,KB [8],0.77
same,IC50,SMMC-7721 [9],350 nM
same,Activity,SK-OV-3 [10],87.5%
same,Activity,Mus musculus [11],Non-toxic
same,Activity,Mus musculus [12],Non-toxic
same,IC50,HCT-15,648 nM
same,IC50,MKN-28,2540 nM
same,IC50,MDA-MB-468 [1],180 nM
same,IC50,MOLT-4,251 nM
same,IC50,K562 [13],421 nM
same,IC50,[14],293 nM
same,IC50,MCF7 [15],360 nM
same,IC50,A549,702 nM
same,Activity,SGC-7901 [16],75%
same,IC50,KB [17],615 nM
same,IC50,U-251,657 nM
same,Ratio IC50,K562 [18],1.76
same,IC50,SK-OV-3 [19],270 nM
same,Activity,SK-OV-3 [20],97.4%
same,IC50,[21],740 nM
same,IC50,[22],386 nM
same,Activity,PC-3 [23],Active
same,T/C,SK-OV-3 [24],50.2%
same,IC50,PC-3 [2],270 nM
same,Activity,MDR,Active
same,Activity,Mus musculus [25],Non-toxic
same,IC50,SK-OV-3 [3],100 nM
same,Ratio IC50,MCF7 [26],2.53
same,IC50,[27],910 nM
same,Activity,SMMC-7721 [28],inactive
same,IC50,HeLa,507 nM
same,Activity,PC-3 [29],Active
same,Activity,Mus musculus [30],Non-toxic
same,IC50,[31],538 nM
same,IC50,PC-3 [32],637 nM
CC(C)[C@]12O[C@H]1[C@@H]1O[C@]13[C@]1(O[C@H]1C[C@H]1C4=C(CC[C@@]13C)C(=O)OC4)[C@]21COS(=O)(=O)O1,IC50,MDA-MB-468 [1],> 100000 nM
same,IC50,PC-3 [2],13900 nM
same,IC50,SK-OV-3 [3],> 100000 nM
CC[C@]1(O)C[C@H]2CN(CCc3c([nH]c4ccccc34)[C@@](C(=O)OC)(c3cc4c(cc3OC)N(C=O)[C@H]3[C@@](O)(C(=O)OC)[C@H](OC(C)=O)[C@]5(CC)C=CCN6CC[C@]43[C@@H]65)C2)C1,Activity,MDR,Active
CC(C)[C@]1(O)[C@H](Cl)[C@@H]2O[C@]23[C@]2(O[C@H]2C[C@H]2C4=C(CC[C@@]23C)C(=O)OC4)[C@]12CO2,IC50,MDA-MB-468 [1],210 nM
same,IC50,PC-3 [2],470 nM
same,IC50,SK-OV-3 [3],140 nM
